# Compounds with a hit are over-represented: about 2% of the library has one in this group of screens.
# Scp-1 inhibitor: Scp-1 phosphatase inhibitors, primary screen, biochemical, colorimetric, uHTS; inhibition, % at 20 µM; Recombinant Scp1, phosphopeptide, malachite green phosphate absorbance; 340,000 tested, 0.88% active; Carboxy-terminal domain RNA polymerase II polypeptide A small phosphatase 1 (Homo …;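 active = inhibition above about 50% at 20 µM, limit read from the data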;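 note: plate controls were DMSO wells with enzyme for no effect and wells lacking enzyme for full effect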
# Target sequence (Q9GZU7 76-261 limits assumed): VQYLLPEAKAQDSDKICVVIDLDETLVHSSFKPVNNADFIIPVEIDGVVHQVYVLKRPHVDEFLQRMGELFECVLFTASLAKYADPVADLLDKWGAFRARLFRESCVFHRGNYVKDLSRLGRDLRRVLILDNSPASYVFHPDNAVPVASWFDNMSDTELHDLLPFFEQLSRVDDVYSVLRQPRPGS
#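 Material – SCP-1 phosphatase catalytic domain, residues 76-261 · Buffer or medium – Acidic Tris acetate buffer with magnesium and detergent · Also added – Phospho 17-mer peptide substrate · Compound – single 20 µM dose, 1% DMSO · Times – 45 min room-temperature reaction, 5 min colour, 30 min stabiliser · Technique – Phosphate-binding colour reagent, absorbance read at 630 nm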
# SUMO1 PPI mod: modulators of SUMO1 protein-protein interactions, primary screen, biochemical, uHTS | SUMO1 binding to a labelled peptide, TR-FRET, 1 h | inhibition, % at 20 µM | 360,000 tested, 0.33% active | AID 602429, 2012; in the data active = inhibition above about 37%
# Target sequence (P63165 whole entry, looked up): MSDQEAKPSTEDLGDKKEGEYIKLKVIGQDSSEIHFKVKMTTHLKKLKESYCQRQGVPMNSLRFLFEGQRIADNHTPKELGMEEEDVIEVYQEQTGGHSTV
# DNMT1 block: human DNMT1 methyltransferase inhibitors, primary screen, biochemical, molecular beacon, fluorescence, HinP1I cleavage, uHTS | DNA (cytosine-5)-methyltransferase 1 (Homo sapiens), P26358 | inhibition (reported as % activation of signal), % at 10 µM | 360,000 tested, 0.83% active; in the data active = inhibition above about 50%
# CSN deneddyl inh: inhibitors of CSN-mediated cullin deneddylation, primary screen, biochemical, fluorescence polarization, uHTS; 360,000 tested, 0.38% active; inhibition, % at 12.5 µM; Purified CSN, SCF-Nedd8-OG deneddylation;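 active = pattern-corrected inhibition above about 35%, with an unprinted fluorescence ratio check between 0.5 and 1.5, limit read from the data, passing the limit was not always enough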;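 note: 0% = enzyme with substrate and 100% = substrate without enzyme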
# Target sequence (Q92905 whole entry, looked up, one chain of several): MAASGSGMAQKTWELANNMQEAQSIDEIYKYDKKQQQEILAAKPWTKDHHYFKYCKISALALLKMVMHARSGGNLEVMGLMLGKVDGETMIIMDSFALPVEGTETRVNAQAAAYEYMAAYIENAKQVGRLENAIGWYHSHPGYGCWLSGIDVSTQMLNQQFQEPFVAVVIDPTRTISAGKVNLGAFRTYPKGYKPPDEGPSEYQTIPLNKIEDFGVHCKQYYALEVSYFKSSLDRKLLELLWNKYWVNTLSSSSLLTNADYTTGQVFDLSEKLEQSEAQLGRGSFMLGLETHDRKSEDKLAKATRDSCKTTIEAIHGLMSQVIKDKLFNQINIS
#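 Detection – fluorescence polarization · System – HEK293T-derived human Csn5 enzyme · Controls – substrate-only high control, full reaction low control · Timing – 90 min, room temperature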
# STEP inh: STEP phosphatase inhibitors, primary screen, biochemical, fluorescence intensity, uHTS. recombinant STEP, OMFP fluorogenic substrate. inhibition, % at 20 µM. 360,000 tested, 0.25% active;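 active = inhibition at 20 µM, scaled per plate between control wells, above about 37%, limit read from the data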;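 note: 0% = DMSO with enzyme and substrate and 100% = substrate only without enzyme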
#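 Measure: Control-normalized % inhibition with plate pattern correction | Test system: STEP phosphatase, cell-free reaction | Medium: pH 6.0 Bis-Tris with DTT and Tween 20 | Technique: Fluorescence, 480/540 nm | Times: Reaction 20 min, ambient temperature | Doses: Single compound dose of 20 µM, 1% DMSO final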
# LMPTP block: LMPTP phosphatase inhibitors, primary screen, biochemical, fluorescence intensity, uHTS. Low molecular weight phosphotyrosine protein phosphatase (Homo sapiens), P24666. 360,000 tested, 0.22% active. recombinant LMPTP-A, OMFP fluorogenic substrate. inhibition, % at 20 µM;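 active = compounds that cut the enzyme signal by at least half of the control window in the single-dose screen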;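 note: plate controls were DMSO wells with enzyme plus substrate for no effect and substrate without enzyme for full effect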
#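 Test system: LMPTP-A phosphatase enzyme; input: 0.625 nM LMPTP-A final; reagent: OMFP substrate, 400 µM final; compound dosing: 20 µM single dose, 3% DMSO; incubation: 50 min dark incubation at room temperature; measured by: endpoint fluorescence intensity from OMFP dephosphorylation; measure: % inhibition relative to no-enzyme and uninhibited control wells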
# Scp1 confirm: Scp-1 phosphatase inhibitors, retest, confirmation, biochemical, colorimetric, single concentration | shares compounds with Scp-1 inhibitor | recombinant SCP-1 catalytic domain, phosphate release, malachite green absorbance | inhibition, % at 20 µM | 2,500 tested, 61% active | AID 540281, 2011;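 note: plate controls were DMSO with enzyme for no effect and buffer wells lacking enzyme for full effect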
# MG interference: colorimetric readout interference by compounds, confirmation, artefact control for Scp-1 inhibitor project, biochemical, single concentration; apparent inhibition (interference), % at 20 µM; shares compounds with Scp-1 inhibitor; 2,500 tested, under 10 active; Colorimetric interference counterscreen, malachite green absorbance 630 nm;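 note: compounds added after enzyme reaction finished so only phosphate colour detection is probed; plate controls were DMSO wells with completed Scp-1 reaction for no effect and substrate wells lacking enzyme for full effect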
# Scp1 DSF: Scp-1 binding by thermal shift, confirmation, orthogonal assay for Scp-1 inhibitor project, biophysical, differential scanning fluorimetry; shares compounds with Scp-1 inhibitor; Recombinant SCP1, Sypro Orange thermal shift Tm; thermal shift relative to vanadate control, % at 40 µM; 1,500 tested, 25% active; AID 540329, 2011;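 active = substances whose mean melting-temperature shift, as a percentage of the reference inhibitor's shift, reaches about 5.3%, limit read from the data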;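 note: 0% = Tm of DMSO wells and 100% = Tm with sodium orthovanadate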
# Numbers without * were called inactive; / = no result shown.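 Rule for the calls, unless noted: active = inhibition of at least 30% at 20 µM; inactive = the rest.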
SMILES,Scp-1 inhibitor,SUMO1 PPI mod,DNMT1 block,CSN deneddyl inh,STEP inh,LMPTP block,others
COc1ccc(N=Nc2c(O)[nH]c(=S)[nH]c2=O)cc1,-9,-55,-1,58*,7,11,
Cc1cccc(OP(N)(N)=O)c1C,-9,-6,1,115*,-3,-1,
Cc1ccc2c(c1)C1CN(C)CCC1N2C(=O)c1cccs1 (configuration not stated),-12,2,-1,1,-3,0,
O=C(O)CCn1cc(C=C2C(=O)NC(=S)NC2=O)c(-c2cccc(Cl)c2)n1,67*,8,0,-7,-2,0,Scp1 confirm=42*;MG interference=-13;Scp1 DSF=-19
CCOc1ccc(N=Cc2c(O)n(CCc3ccc(OC)c(OC)c3)c(=O)[nH]c2=O)cc1,-11,-5,-38,29,-3,-3,
C=C1C(=O)O[C@@H]2C[C@@H](C)[C@H]3C=CC(=O)[C@]3(O)C[C@@H]12,-8,53*,-31,10,-1,1,
O=C(O)CCn1cc(C=C2C(=O)NC(=O)NC2=O)c(-c2ccc(Br)cc2)n1,8,3,5,3,4,-2,
COc1ccc(/C=C/C(=O)c2c(O)n(CCC3=CCCCC3)c(=O)[nH]c2=O)cc1OC,1,-14,-3,33,-5,-1,
C=C1C(=O)OC2CC3(C)OC3CCC(C)=CC(OC(C)=O)C12 (configuration not stated),-3,7,-1,4,-2,0,
Cc1c(C)c2ccc(OCC(=O)N3C[C@H]4C[C@@H](C3)c3cccc(=O)n3C4)c(C)c2oc1=O,7,-3,-2,-1,2,-1,
CNCC(=O)c1ccc(O)c(O)c1,/,3,2,-5,2,56*,
CC(Cc1ccccc1)NC(=O)CCCCC(=O)NC(C)Cc1ccccc1 (configuration not stated),8,2,2,-3,0,-1,
CC12CN3CN(C1)CC(C)(C3)C2=NO,-11,-5,0,0,1,-2,
C[n+]1ccc(-c2ccncc2)cc1,96*,-25,-1,4,2,-5,Scp1 confirm=4;MG interference=-9
CCC(C)NC(=O)c1c(N)n(CCCOC)c2nc3ccccc3nc12 (configuration not stated),-2,41*,38,28,0,5,
CCCNC(=O)N1CCC2(CC1)OCCO2,8,0,5,-1,-2,0,
O=C(O)c1ccc2c(c1)C1C(Cl)C(Sc3ccccc3[N+](=O)[O-])CC1C(c1cccc([N+](=O)[O-])c1)N2 (configuration not stated),-7,46*,71*,33,6,6,
Cc1ncc(CNC(=O)N(CCCl)N=O)c(N)n1,-6,1,-3,-1,-2,-3,
CC(=O)Nc1ccc(N=Cc2c(O)n(Cc3ccco3)c(=O)[nH]c2=O)cc1,72*,55*,2,2,6,1,Scp1 confirm=51*;MG interference=-7;Scp1 DSF=-6
CCOc1ccccc1N=C1SCCCN1C,55*,-1,2,-3,0,0,Scp1 confirm=67*;MG interference=-11;Scp1 DSF=-7
CCCCn1c(N)c(C(=O)NCCN2CCOCC2)c2nc3ccccc3nc21,-9,34,25,36*,4,3,
O=C1Nc2ccccc2/C1=C/c1cnc[nH]1,82*,-11,0,-1,2,-1,
Cc1cccc(-n2c(O)c(/C=C/C=Nc3ccccc3)c(=O)[nH]c2=O)c1,-4,-29,55*,8,-16,1,
Cn1cccc1/C=C1/C(=O)NC(=O)N(Cc2ccc(F)cc2)C1=O,-8,-8,0,0,1,2,
Cc1ccccc1-n1c(C)nc2ccsc2c1=O,8,1,1,-1,-4,-1,
SMILES,Scp-1 inhibitor,SUMO1 PPI mod,DNMT1 block,CSN deneddyl inh,STEP inh,LMPTP block,others
CCN(CC)C(=O)c1ccc2c(c1)C1C(Cl)C(Sc3ccccc3[N+](=O)[O-])CC1C(C(=O)O)N2 (configuration not stated),24,65*,64*,1,6,50,
C=CCC1(CC)C(=O)NC(=S)NC1=O,7,42*,2,-2,-1,-1,
O=C1NCN(c2ccccc2)C12CCN(C(c1cc3ccccc3o1)c1nnnn1-c1ccc3c(c1)OCCO3)CC2 (configuration not stated),/,-1,-16,3,5,4,
CCCC[N+]12CCC(CC1)C(C(=O)c1cccs1)C2 (configuration not stated),98*,-7,-3,2,-2,0,Scp1 confirm=103*;MG interference=6;Scp1 DSF=-4
C=CC[C@@H](CC/C=C/C=C/CC/C=C\[C@@H]1CSC([C@@H]2C[C@@H]2C)=N1)OC,-11,6,-1,-3,-2,1,
CC(C)(C)n1nnnc1C(c1ccnc2ccccc12)N1CCC2(CC1)C(=O)NCN2c1ccccc1 (configuration not stated),/,1,-4,123*,-2,2,
CCN(CC)C(=O)c1ccc2c(c1)C1C=CCC1C(C(=O)O)N2 (configuration not stated),39,45*,19,10,33,2,
